From ChEMBL document CHEMBL3232705, “Discovery of isoquinolinone indole acetic acids as antagonists of chemoattractant receptor homologous molecule expressed on Th2 cells (CRTH2) for the treatment of allergic inflammatory diseases” (J Med Chem, 2014)
pIC50: −log10 of the molar value. Calls of active or inactive are those of the source. The calls are words filed in the database; no cut-off is given here.

Key:
[1] = biological target: T1, Thromboxane A2 receptor (Homo sapiens, UniProt P21731); experiment: Antagonist activity at TXA2 receptor (unknown origin) by FRET assay
T1 sequence (P21731 whole entry): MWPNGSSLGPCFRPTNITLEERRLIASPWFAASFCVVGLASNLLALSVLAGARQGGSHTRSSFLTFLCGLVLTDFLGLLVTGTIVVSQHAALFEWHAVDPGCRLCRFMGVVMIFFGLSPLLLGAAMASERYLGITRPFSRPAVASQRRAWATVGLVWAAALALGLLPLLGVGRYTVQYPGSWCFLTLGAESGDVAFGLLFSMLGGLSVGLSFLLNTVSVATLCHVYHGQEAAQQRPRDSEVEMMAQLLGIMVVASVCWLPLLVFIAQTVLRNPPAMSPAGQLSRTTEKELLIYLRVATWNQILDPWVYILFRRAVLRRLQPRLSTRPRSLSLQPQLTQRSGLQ

[2] = biological target: T2, Prostaglandin D2 receptor (Homo sapiens, UniProt Q13258); experiment: Binding affinity to DP1 receptor (unknown origin) by FRET assay
T2 sequence (Q13258 whole entry): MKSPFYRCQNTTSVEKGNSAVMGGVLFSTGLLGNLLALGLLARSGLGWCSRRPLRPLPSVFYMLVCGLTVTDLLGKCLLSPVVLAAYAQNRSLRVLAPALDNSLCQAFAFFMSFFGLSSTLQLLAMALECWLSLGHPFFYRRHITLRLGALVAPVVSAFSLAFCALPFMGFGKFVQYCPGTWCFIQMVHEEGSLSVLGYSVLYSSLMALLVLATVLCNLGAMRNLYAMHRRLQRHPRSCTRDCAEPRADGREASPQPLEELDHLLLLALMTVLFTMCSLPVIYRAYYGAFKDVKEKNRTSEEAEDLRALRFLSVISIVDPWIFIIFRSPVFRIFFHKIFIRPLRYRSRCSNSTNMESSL

[3] = biological target: Cytochrome P450 3A4 (Homo sapiens, UniProt P08684); experiment: Inhibition of CYP3A4 (unknown origin); format: ADME
Cytochrome P450 3A4, sequence (P08684 whole entry): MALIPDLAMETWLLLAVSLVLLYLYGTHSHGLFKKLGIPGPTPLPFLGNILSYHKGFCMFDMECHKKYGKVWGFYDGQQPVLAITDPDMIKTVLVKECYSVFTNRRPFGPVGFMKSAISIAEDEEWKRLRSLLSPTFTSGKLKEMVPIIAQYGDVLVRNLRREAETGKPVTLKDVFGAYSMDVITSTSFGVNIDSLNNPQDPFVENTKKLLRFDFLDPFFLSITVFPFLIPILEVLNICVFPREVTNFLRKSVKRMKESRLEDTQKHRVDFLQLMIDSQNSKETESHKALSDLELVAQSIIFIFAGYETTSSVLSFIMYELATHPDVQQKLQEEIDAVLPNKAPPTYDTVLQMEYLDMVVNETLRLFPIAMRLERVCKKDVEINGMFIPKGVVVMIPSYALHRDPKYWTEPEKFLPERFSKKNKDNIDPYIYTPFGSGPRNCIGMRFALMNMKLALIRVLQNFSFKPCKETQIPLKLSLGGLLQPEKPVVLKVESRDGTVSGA

[4] = biological target: Cytochrome P450 2D6 (Homo sapiens, UniProt P10635); experiment: Inhibition of CYP2D6 (unknown origin); format: ADME
Cytochrome P450 2D6, sequence (P10635 whole entry): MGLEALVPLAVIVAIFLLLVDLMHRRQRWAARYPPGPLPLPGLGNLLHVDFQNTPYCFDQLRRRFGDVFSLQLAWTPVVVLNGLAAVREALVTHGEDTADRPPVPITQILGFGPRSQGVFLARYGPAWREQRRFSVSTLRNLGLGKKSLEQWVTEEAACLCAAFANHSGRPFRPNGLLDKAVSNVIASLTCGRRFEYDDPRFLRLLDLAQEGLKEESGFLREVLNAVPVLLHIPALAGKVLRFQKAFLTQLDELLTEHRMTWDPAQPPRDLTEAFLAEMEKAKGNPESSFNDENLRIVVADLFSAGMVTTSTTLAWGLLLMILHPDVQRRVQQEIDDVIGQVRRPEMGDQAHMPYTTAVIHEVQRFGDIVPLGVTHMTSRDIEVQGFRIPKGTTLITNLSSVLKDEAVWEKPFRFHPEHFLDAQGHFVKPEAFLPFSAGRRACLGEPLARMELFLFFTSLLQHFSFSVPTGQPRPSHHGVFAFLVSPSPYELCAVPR

[5] = biological target: T3, Cytochrome P450 2A6 (Homo sapiens, UniProt P11509); experiment: Inhibition of CYP2A6 (unknown origin); format: ADME
T3 sequence (P11509 whole entry): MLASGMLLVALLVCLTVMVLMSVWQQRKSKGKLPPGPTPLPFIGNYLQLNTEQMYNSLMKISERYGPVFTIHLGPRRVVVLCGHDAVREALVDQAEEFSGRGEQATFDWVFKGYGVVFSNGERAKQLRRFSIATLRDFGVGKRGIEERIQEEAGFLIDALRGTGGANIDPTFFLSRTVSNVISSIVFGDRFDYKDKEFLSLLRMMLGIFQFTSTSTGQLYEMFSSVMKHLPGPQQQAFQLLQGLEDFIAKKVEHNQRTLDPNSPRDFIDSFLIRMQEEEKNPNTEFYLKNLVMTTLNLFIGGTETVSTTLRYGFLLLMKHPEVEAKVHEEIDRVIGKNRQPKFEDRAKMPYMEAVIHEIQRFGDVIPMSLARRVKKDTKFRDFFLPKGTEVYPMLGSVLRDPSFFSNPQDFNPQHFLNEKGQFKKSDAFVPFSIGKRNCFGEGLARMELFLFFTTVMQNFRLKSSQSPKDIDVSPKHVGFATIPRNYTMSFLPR

[6] = test system: Ovis aries; experiment: Inhibition of allergen-induced mucociliary clearance in sheep assessed as tracheal mucus velocity at 3 mg/kg, iv measured at 4 hrs (reference value: 47%); format: functional; conditions: Trachea
Summary of the method: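 Five sheep received 3 mg/kg iv around allergen challenge. Tracheal mucus velocity measured at 4 h and 8 h and expressed as % of baseline.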

[7] = test system: Ovis aries; experiment: Inhibition of Ascaris-induced airway bronchoconstriction in sheep assessed as inhibition of bronchoalveolar lavage fluid inflammation at 1 mg/kg, iv qd for 7 days; format: functional, organism-based; design: dose 1 mg/kg; conditions: Lung
Summary of the method: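 Sheep given 1 mg/kg iv once daily for 7 days before Ascaris suum allergen challenge. Early and late responses read as airway resistance above baseline, compared with each animal's historical untreated values. After the AHR measurement, three bronchi per sheep were lavaged for cell counts.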

[8] = test system: Ovis aries; experiment: Inhibition of carbachol-induced airway hyperresponsiveness in sheep at 3 mg/kg, iv bid; format: functional, organism-based; design: dose 3 mg/kg
[9] = test system: Ovis aries; experiment: Inhibition of Ascaris-induced airway bronchoconstriction in sheep assessed as inhibition of early phase allergic airway bronchoconstriction at 3 mg/kg, iv bid; format: functional, organism-based; design: dose 3 mg/kg
[10] = test system: Cavia porcellus; experiment: Antiallergic activity in ovalbumin-induced allergic lung inflammation Hartley guinea pig model assessed as total cellularity in bronchoalveolar lavage fluid at 20 mg/kg, po administered 1 hr before and 6 hrs after ovalbumin challenge measured after 24 hrs; format: functional, organism-based; design: dose 20 mg/kg
Summary of the method: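 Female Hartley guinea pigs (375–425 g) sensitized ip on days 1 and 5 with 100 μg OVA plus 100 mg aluminum hydroxide in PBS, then challenged on day 15 with aerosolized 0.01% OVA for 60 min. Dosed orally 1 h before and 6 h after challenge; vehicle was Tween 80 in cherry syrup. On day 16, lungs lavaged with 2 × 10 mL PBS. Total cells counted by hemocytometer; differentials from stained cytospins. Unpaired t test.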

[11] = test system: Mus musculus; experiment: Antiallergic activity in house dust mite-induced allergic airway disease BALB/c mouse model assessed as reduction in lymphocyte level in bronchoalveolar lavage fluid at 40 mg/kg, po after 72 hrs of HDM challenge; format: functional, organism-based; design: dose 40 mg/kg; conditions: Lung
Summary of the method: (§1)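 BALB/c mice given house dust mite intratracheally via a catheter passed through the vocal cords. Test article 40 mg/kg orally once daily; dexamethasone 1 mg/kg ip once daily as reference. Total and differential BAL cells (eosinophils, macrophages, lymphocytes, neutrophils) counted 72 h after HDM challenge. Mean ± SEM, Mann–Whitney U test.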

[12] = test system: Mus musculus; experiment: Antiallergic activity in house dust mite-induced allergic airway disease BALB/c mouse model assessed as reduction in total cellularity in bronchoalveolar lavage fluid at 40 mg/kg, po after 72 hrs of HDM challenge; format: functional, organism-based; design: dose 40 mg/kg; conditions: Lung; summary of the method: as §1
[13] = test system: Mus musculus; experiment: Antiallergic activity in house dust mite-induced allergic airway disease BALB/c mouse model assessed as reduction in airway inflammation at 40 mg/kg, po qd after 17 days; format: functional, organism-based; design: dose 40 mg/kg; summary of the method: as §1
[14] = Oral bioavailability in monkey at 10 mg/kg; format: ADME, organism-based, Macaca mulatta; conditions: rhesus monkey, in vivo
[15] = Oral bioavailability in dog at 10 mg/kg; format: ADME, organism-based, Canis lupus familiaris; conditions: in vivo
[16] = Cmax in dog at 10 mg/kg, po; format: ADME, organism-based, Canis lupus familiaris; design: dose 10 mg/kg, route oral; conditions: in vivo
Summary of the method: (§2)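 Single intravenous dose of 2 mg/kg and single oral dose of 10 mg/kg, given separately, in rat, dog and monkey. Clearance and half-life taken from the iv arm; Cmax from the oral arm.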

[17] = Cmax in monkey at 10 mg/kg, po; format: ADME, organism-based, Macaca mulatta; design: dose 10 mg/kg, route oral; conditions: rhesus monkey, in vivo; summary of the method: as §2
[18] = Cmax in rat at 10 mg/kg, po; format: ADME, organism-based; design: dose 10 mg/kg, route oral; conditions: in vivo; summary of the method: as §2
[19] = Volume of distribution at steady state in monkey at 2 mg/kg, iv; format: ADME, organism-based, Macaca mulatta; design: dose 2 mg/kg, route intravenous; conditions: rhesus monkey, in vivo, read-out: Vdss
[20] = Volume of distribution at steady state in dog at 2 mg/kg, iv; format: ADME, organism-based, Canis lupus familiaris; design: dose 2 mg/kg, route intravenous; conditions: in vivo, read-out: Vdss
[21] = Half life in monkey at 2 mg/kg, iv; format: ADME, organism-based, Macaca mulatta; design: dose 2 mg/kg, route intravenous; conditions: rhesus monkey, in vivo; summary of the method: as §2
[22] = Clearance in monkey at 2 mg/kg, iv; format: ADME, organism-based, Macaca mulatta; design: dose 2 mg/kg, route intravenous; conditions: rhesus monkey, in vivo; summary of the method: as §2
[23] = Half life in rat at 2 mg/kg, iv; format: ADME, organism-based; design: dose 2 mg/kg, route intravenous; conditions: in vivo; summary of the method: as §2
[24] = Clearance in rat at 2 mg/kg, iv; format: ADME, organism-based; design: dose 2 mg/kg, route intravenous; conditions: in vivo; summary of the method: as §2
[25] = test system: Rattus norvegicus; experiment: Oral bioavailability; conditions: in vivo

- pIC50 [1]: < 6.00
- pIC50 [2]: 4.80
- pIC50 [3]: < 4.00
- pIC50 [4]: < 4.00
- pIC50 [5]: < 4.00
- bioavailability [14]: 69%
- bioavailability [15]: 32%
- Cmax [16]: 2010 ng/mL
- Cmax [17]: 2970 ng/mL
- Cmax [18]: 253 ng/mL
- Vd [19]: 0.95 L/kg
- Vd [20]: 0.7 L/kg
- half-life [21]: 4.1 h
- clearance [22]: 6.1 mL/min/kg
- half-life [23]: 2.7 h
- clearance [24]: 18 mL/min/kg
- bioavailability [25]: 35%
SMILES: Cc1c(-c2cn(C(C)C)c(=O)c3ccccc23)c2cc(F)ccc2n1CC(=O)O
- inhibition in vivo at 3 mg/kg [6]: 70%
- inhibition [7]: Active
- inhibition [8]: Active
- inhibition [9]: inactive
- inhibition [10]: Active
- inhibition [11]: Active
- inhibition [12]: Active
- inhibition [13]: Active
